In brackets after ≈: the same amount, converted by molar mass.
Assays:
[1] = tested on: HCV-Cre in Huh7.5.1LoxPGluc cells; assay: HCV-Cre/LoxPGluc cell-based HCV infection qHTS assay; set-up: species or system Hepatitis C virus; details: primary screen, luciferase 48 h
Outline: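 Huh7.5.1LoxPGluc cells carry a Cre-activated Gaussia luciferase and are kept in DMEM with 10% FBS at 37 °C and 5% CO2. Cells (750/well) were plated overnight, then given test compound and HCV-Cre at ~0.05 m.o.i. Five plates were run: DMSO plus 0.34, 1.7, 8.5 and 42 μM. Luciferase was read at 48 h. Responses were normalized to 10 μM cyclosporin A (100%) and DMSO (0%), and EC50 was fitted by nonlinear regression.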

[2] = tested on: human tyrosyl-DNA phosphodiesterase 1; details: cited from earlier work; for inhibitory activity of human tyrosyl-DNA phosphodiesterase 1: ref AID 686978
[3] = tested on: ELG1-dependent DNA repair; details: PubChem / in-house qHTS cross-activity, AID not given; cited from earlier work
HIV = details: ref AID:651610; cited from earlier work
[4] = tested on: respiratory syncytial virus (RSV); details: ref AID: 2410; cited from earlier work
[5] = tested on: HCV-WT (wild-type HCVcc) in Huh7.5.1 cells; assay: 2-part HCV-WT infection assay with HCV core immunofluorescence staining; type: cell-based, Hepatitis C virus; details: for higher potency at part-2 compared to part-1: HCV-WT 2-part infection assay
Outline: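 Huh7.5.1 cells (3,000/well) were infected with wild-type J6/JFH1 HCVcc at 0.05 moi, with test compound added at infection in 1:3 serial dilutions from 30 μM (part 1). After 48 h, the media were moved onto fresh Huh7.5.1 cells (part 2) and infected for 48 h. Cells were stained with anti-core 6G7 mAb, an Alexa Fluor 488 secondary and Hoechst, then imaged. Core-positive cell percentages were normalized to DMSO and plotted as concentration-response curves.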

[6] = Rat liver microsomal stability; type: in vitro ADME; details: for Microsomal t1/2: rat liver microsomes, 37°C, NADPH
HCV life cycle = type: cell-based, Hepatitis C virus; details: designated from HCVsc, HCVpp and HCV replicon inhibition (>50% = significant)
Permeability = type: physicochemical
Aqueous solubility = type: physicochemical
HCVsc = assay: HCV single-cycle infection assay; type: cell-based, Hepatitis C virus; details: significant = more than 50% decrease
Outline: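 Single-round defective HCV particles were made by replicon trans-packaging. These particles infect and replicate but cannot assemble new virions. Luciferase signal was read 48 h after compound treatment, with cyclosporin A as positive control.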

HCVpp-1a = type: cell-based, Hepatitis C virus
miRNAs = details: D4 and its derivatives; ref AID: 2289; cited from earlier work
[7] = tested on: 5′UTR stem-loop driven prion protein mRNA translation in H4 neuroglioblastoma cells; details: D4 and its derivatives, ref AID: 1814; cited from earlier work
[8] = tested on: posterior segregation family member (pos-1) binding to mex-3-RNA; details: ref PubChem AID: 1964; cited from earlier work
DNA polymerase ETA = details: ref AID 588591; cited from earlier work
[9] = tested on: assembly of the perinucleolar compartement; details: ref AID 2427; cited from earlier work
D1 dopamine receptor = details: ref AID: 504660; cited from earlier work
[10] = tested on: human M1 muscarinic receptor; details: ref AID: 624040; cited from earlier work

CCCCCn1c(=O)[nH]c2cc(C(=O)NCCCN3CCCCC3CC)ccc2c1=O (centres unmarked) [MLS000948303-01]
EC50 [1]: 7.08 µM

Cc1c(NC(=O)c2cc3c(s2)-c2ccccc2OC3)cccc1[N+](=O)[O-] [D5]
inhibitory activity against human TDP1 ([2]; PubChem / in-house qHTS cross-activity, AID not given): showed inhibitory activities | inhibitory activity against ELG1-dependent DNA repair [3]: showed inhibitory activities | inhibition of HIV (HIV): inhibitor | inhibition of RSV [4]: inhibitor

CC1CCCCN1CCCNC(=O)c1ccc2c(=O)n(CCc3ccccc3)c(=O)[nH]c2c1 (centres unmarked) [MLS000519917-01]
EC50 [1]: 3.98 µM

CCC1CCCCN1CCCNC(=O)c1ccc2c(=O)n(CCOC)c(=O)[nH]c2c1 (centres unmarked) [MLS000948314-01]
EC50 [1]: > 100 µM

COC(=O)C1=C(c2ccc(-c3ccccc3)c(F)c2)C[C@@H]2CC[C@H]1N2C(=O)NCc1cccc2ccccc12 [D1]
inhibitory activity of human tyrosyl-DNA phosphodiesterase 1 [2]: showed inhibitory activity

Cc1ccc(C)c2nc(SCC(=O)N3CCCc4ccccc43)c(C#N)cc12 [D7]
higher potency at part-2 compared to part-1 [5]: 10–50 fold

CCCCCn1c(=O)[nH]c2cc(C(=O)NCCCN3CCC(C)CC3)ccc2c1=O [MLS000876570-01]
Microsomal t1/2 [6]: > 30.0 m | half-life (t1/2) in rat microsomes [6]: greater than 30 min | Life cycle stage (HCV life cycle): Entry | Permeability (Permeability): < 30.9 ×10⁻⁶ cm/s | Solubility (Aqueous solubility): > 59.0 µg/mL | EC50 [1]: 4.47 µM

Cc1ccccc1-c1nc(CN2CCC(C(=O)NCCC3=CCCCC3)CC2)c(C)o1 [MLS000095191-01]
EC50 [1]: 6.31 µM

CCN1CCN(CCCOc2ccc(-c3ccccc3)cc2)CC1 [MLS000049859-01]
Microsomal t1/2 [6]: 7.9 m | half-life (t1/2) in rat microsomes [6]: 7.9 min | Life cycle stage (HCV life cycle): Entry | Permeability (Permeability): >2183.0 ×10⁻⁶ cm/s | Solubility (Aqueous solubility): > 48.0 µg/mL

CCCCCn1c(=O)[nH]c2cc(C(=O)NC3CCN(Cc4ccccc4)CC3)ccc2c1=O [MLS000519908-01]
EC50 [1]: > 100 µM

N#C/C(=C\Nc1ccc2cn[nH]c2c1)c1nc(-c2ccccc2)cs1 [D2]
inhibitory activity of human tyrosyl-DNA phosphodiesterase 1 [2]: showed inhibitory activity

O=C(Nc1ccc(S(=O)(=O)Nc2ccccc2)cc1)c1ccc(CN2CCOCC2)cc1 [MLS000714550]
inhibition of HCV core-positive cells, part-1 versus part-2 ([5]; compounds 1:3 dilutions from 30 μM, 48 h per part): decreased similarly in both parts

Cc1ccccc1-c1nc(CN2CCC(C(=O)NCCN3CCOCC3)CC2)c(C)o1 [MLS000913230-01]
EC50 [1]: > 100 µM

CC(NC(=O)c1cc2c(=O)n3ccccc3nc2n(CC2CCCO2)c1=N)c1ccccc1 (centres unmarked) [MLS001217747-01]
Life cycle stage (HCV life cycle): entry inhibitors | inhibition in HCVsc assay (HCVsc): significant inhibition

Cc1oc(-c2ccc(Cl)cc2)nc1CN1CCCC(C(=O)NCCCN2CCCC2=O)C1 (centres unmarked) [MLS000117605-01]
EC50 [1]: 11.2 µM

Cc1ccccc1-c1nc(CN2CCC(C(=O)NCc3cccnc3)CC2)c(C)o1 [MLS000095186-01]
EC50 [1]: 5.01 µM

CCC1CCCCN1CCCNC(=O)C1CCN(Cc2nc(-c3ccc(Cl)cc3)oc2C)CC1 (centres unmarked) [MLS000913279-01]
EC50 [1]: 1.41 µM

N=c1c(C(=O)NCc2ccc3c(c2)OCO3)cc2c(=O)n3ccccc3nc2n1Cc1cccnc1 [MLS000040412-01]
inhibition in HCVpp assay (HCVpp-1a): less than 50% | Life cycle stage (HCV life cycle): entry inhibitors | inhibition in HCVsc assay (HCVsc): significant inhibition

COc1ccc(CN2CCC(N(CCc3ccccc3)Cc3ccccc3)CC2)c(OC)c1.O=C(O)C(=O)O [MLS000662842-01]
Microsomal t1/2 [6]: 2.3 m | half-life (t1/2) in rat microsomes [6]: 2.3 min | Life cycle stage (HCV life cycle): Assembly/secretion | Solubility (Aqueous solubility): 49.3 µg/mL

Cc1ccccc1-c1nc(CN2CCC(C(=O)NCCCN3CC(C)CC(C)C3)CC2)c(C)o1 (centres unmarked) [MLS000877128-01]
Life cycle stage (HCV life cycle): Entry | Permeability (Permeability): 489.1 ×10⁻⁶ cm/s | Solubility (Aqueous solubility): 53.9 µg/mL (≈ 115 µM) | EC50 [1]: 1.26 µM

Cc1ccccc1-c1nc(CN2CCC(C(=O)NCCCN3CCCC3)CC2)c(C)o1 [MLS000095192-01]
EC50 [1]: 14.1 µM

COc1ccc(CCNC(=O)c2cc3c(=O)n4ccccc4nc3n(C3CCCCC3)c2=N)cc1 [MLS001139315-01]
Life cycle stage (HCV life cycle): entry inhibitors

Cc1ccccc1-c1nc(CN2CCC(C(=O)NCC3CCCO3)CC2)c(C)o1 (centres unmarked) [MLS000095190-01]
EC50 [1]: > 100 µM

Cc1cc(SCC(=O)c2ccccc2)n2ncc(-c3ccccc3)c2n1 [MLS000763045-01]
higher potency at part-2 compared to part-1 [5]: 10–50 fold

CC1CCN(CCCNC(=O)c2ccc3c(=O)n(CCc4ccccc4)c(=O)[nH]c3c2)CC1 [MLS000519916-01]
EC50 [1]: 8.91 µM

O=C(NCCCN1CCCCC1)c1ccc2c(=O)n(CCc3ccccc3)c(=O)[nH]c2c1 [MLS000086784-01]
EC50 [1]: 6.31 µM

CCOC(=O)c1cc2c(=O)n3ccccc3nc2n(CCCOC)c1=NC(=O)C(C)(C)C [MLS000879011-01]
Life cycle stage (HCV life cycle): entry inhibitors

CCNC(=S)/N=C(\N)Nc1nc(C)c2cc(C)ccc2n1 [D4]
modulation of miRNAs (miRNAs): potent modulators | activation of 5′UTR stem-loop driven prion protein mRNA translation [7]: activators | targeting pos-1 binding to mex-3-RNA [8]: targets

CCCCCn1c(=O)[nH]c2cc(C(=O)NCCN3CCCCC3C)ccc2c1=O (centres unmarked) [MLS000948325-01]
EC50 [1]: 22.4 µM

Cc1oc(-c2ccc(Cl)cc2)nc1CN1CCC(C(=O)NCCCN2CCCC2=O)CC1 [MLS000878431-01]
EC50 [1]: 22.4 µM

Cn1c(=O)c2c(nc(SCC(=O)NCc3ccc4c(c3)OCO4)n2Cc2ccc(Cl)cc2)n(C)c1=O [D3]
inhibition of DNA polymerase ETA (DNA polymerase ETA): inhibitor | inhibition of assembly of the perinucleolar compartement [9]: inhibited the assembly

CCN1CCN(c2ccc(NC(=O)c3cccc(OCc4ccccc4)c3)cc2)CC1 [B5]
activity against D1 dopamine receptor (D1 dopamine receptor): showed activities | activity against human M1 muscarinic receptor [10]: showed activities

COc1ccc(CCNC(=O)c2cc3c(=O)n4ccccc4nc3n(CCCN3CCOCC3)c2=N)cc1 [MLS001139388-01]
Life cycle stage (HCV life cycle): entry inhibitors

CCCCCn1c(=O)[nH]c2cc(C(=O)NCCCN3CCCCC3)ccc2c1=O [MLS000086763-01]
EC50 [1]: 10 µM
